Measurements reported in ChEMBL document CHEMBL1828559, “Synthesis and characterization of high-affinity 4,4-difluoro-4-bora-3a,4a-diaza-s-indacene-labeled fluorescent ligands for human β-adrenoceptors” (J Med Chem, 2011).
pKd: −log10 of the molar value. The source made the active and inactive calls. No cut-off for these calls is given here.

What was measured:
[1] = target: T1, Beta-2 adrenergic receptor (Homo sapiens, UniProt P07550); assay: Antagonist activity at human beta-2 adrenergic receptor expressed in salbutamol-stimulated CHO-K1 cells assessed as CRE-SPAP level by […]; assay type: functional, cell-based
Target sequence in this assay (P07550 whole entry): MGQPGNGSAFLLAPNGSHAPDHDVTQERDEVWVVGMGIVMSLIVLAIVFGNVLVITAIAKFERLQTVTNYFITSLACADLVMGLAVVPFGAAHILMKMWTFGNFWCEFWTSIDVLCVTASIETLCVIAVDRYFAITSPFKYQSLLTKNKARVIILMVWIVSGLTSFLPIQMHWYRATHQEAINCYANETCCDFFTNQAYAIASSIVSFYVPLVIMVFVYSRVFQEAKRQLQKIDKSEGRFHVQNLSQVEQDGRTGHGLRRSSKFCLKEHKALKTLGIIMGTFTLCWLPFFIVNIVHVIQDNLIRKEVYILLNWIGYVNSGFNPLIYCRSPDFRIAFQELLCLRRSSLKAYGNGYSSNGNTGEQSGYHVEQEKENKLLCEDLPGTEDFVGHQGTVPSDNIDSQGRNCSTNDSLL

[2] = target: T2, Beta-3 adrenergic receptor (Homo sapiens, UniProt P13945); assay: Displacement of [3H]-CGP 12177 from human beta-3 adrenergic receptor expressed in CHOK1 cells; assay type: cell-based, CHO-K1
Target sequence in this assay (P13945 whole entry): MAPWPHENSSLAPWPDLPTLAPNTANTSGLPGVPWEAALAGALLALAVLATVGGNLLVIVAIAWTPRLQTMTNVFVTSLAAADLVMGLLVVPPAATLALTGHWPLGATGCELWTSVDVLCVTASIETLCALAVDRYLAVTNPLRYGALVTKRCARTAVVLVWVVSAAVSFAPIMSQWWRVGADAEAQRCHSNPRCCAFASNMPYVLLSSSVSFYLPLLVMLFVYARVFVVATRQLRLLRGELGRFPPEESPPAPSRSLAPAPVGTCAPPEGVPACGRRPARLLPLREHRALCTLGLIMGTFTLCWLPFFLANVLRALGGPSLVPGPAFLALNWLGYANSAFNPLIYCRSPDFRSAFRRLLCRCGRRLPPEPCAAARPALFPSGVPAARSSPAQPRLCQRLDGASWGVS

[3] = target: T1, Beta-2 adrenergic receptor; assay: Displacement of [3H]-CGP 12177 from human beta-2 adrenergic receptor expressed in CHOK1 cells; assay type: cell-based, CHO-K1
Target sequence in this assay (P07550 whole entry): as the sequence (P07550 whole entry) above

[4] = target: T3, Beta-1 adrenergic receptor (Homo sapiens, UniProt P08588); assay: Antagonist activity at human beta-1 adrenergic receptor site 2 expressed in CGP 12177-stimulated CHO-K1 cells assessed as CRE-SPAP level by […]
[5] = target: T2, Beta-3 adrenergic receptor; assay: Antagonist activity at human beta-3 adrenergic receptor expressed in fenoterol-stimulated CHOK1 cells assessed as CRE-SPAP level by […]; assay type: functional, cell-based, CHO-K1
How it was run: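 CHO-K1 cells stably co-expressing human β3-AR (790 fmol/mg protein) and a six-CRE SPAP reporter, grown to confluence. Fenoterol was the stimulating agonist. SPAP secreted into the medium was measured 5–6 h after agonist addition. Fixed antagonist concentrations of 10, 100 or 1000 nM were used. The Stephenson partial-agonist method was used where partial agonism occurred.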
Target sequence in this assay (P13945 whole entry): as the sequence (P13945 whole entry) above

[6] = target: T3, Beta-1 adrenergic receptor; assay: biochemical
[7] = target: T3, Beta-1 adrenergic receptor; assay: Antagonist activity at human beta-1 adrenergic receptor site 1 expressed in cimeterol-stimulated CHO-K1 cells assessed as CRE-SPAP level by […]; assay type: functional, cell-based
[8] = target: T2, Beta-3 adrenergic receptor; assay: Partial agonist activity at human beta-3 adrenergic receptor expressed in CHOK1 cells assessed as CRE-SPAP production at 1 uM by […] relative to 10 uM isoprenaline; assay type: functional, cell-based; settings: CHO-K1
How it was run: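 CHO-K1 cells co-expressing human β3-AR and a CRE-SPAP reporter. SPAP secretion was measured 5–6 h after ligand addition. The response to 1 μM ligand alone is expressed as a percentage of the response to 10 μM isoprenaline within the same experiment. Values are mean ± SE of n separate experiments.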
Target sequence in this assay (P13945 whole entry, looked up): as the sequence (P13945 whole entry) above

[9] = target: T1, Beta-2 adrenergic receptor; assay: Binding affinity to human beta-2 adrenergic receptor expressed in CHOK1 cells at 3 nM after 18 hrs by confocal imaging; assay type: cell-based; settings: CHO-K1
How it was run: (§1)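 Live confocal imaging at room temperature in HEPES-buffered saline. CHO-K1 cells expressing human β2-AR were grown at least 18 h to 80–100% confluence. Where used, antagonists (ICI 118551 1–100 nM; CGP 20712A) were preincubated for 30 min, then 3 nM fluorescent ligand was added for 10 min. Imaging was done in its continued presence, with 633 nm excitation and emission through a 650 nm long-pass filter. Control CHO-K1 cells lacked the receptor.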
Target sequence in this assay (P07550 whole entry, looked up): as the sequence (P07550 whole entry) above

[10] = target: T1, Beta-2 adrenergic receptor; assay: Binding affinity to human beta-2 adrenergic receptor expressed in CHOK1 cells at 3 nM preincubated with 1 to 100 nM beta-2 adrenergic receptor antagonist ICI 118551 for 30 mins measured after 18 hrs by confocal imaging; assay type: cell-based; settings: CHO-K1; how it was run: as §1
Target sequence in this assay (P07550 whole entry, looked up): as the sequence (P07550 whole entry) above

[11] = target: T1, Beta-2 adrenergic receptor; assay: Binding affinity to human beta-2 adrenergic receptor expressed in CHOK1 cells at 3 nM preincubated with > 10 uM beta-1 adrenergic receptor antagonist CGP 20712A for 30 mins measured after 18 hrs by confocal imaging; assay type: cell-based; settings: CHO-K1; how it was run: as §1
Target sequence in this assay (P07550 whole entry, looked up): as the sequence (P07550 whole entry) above

T3 sequence (P08588 whole entry): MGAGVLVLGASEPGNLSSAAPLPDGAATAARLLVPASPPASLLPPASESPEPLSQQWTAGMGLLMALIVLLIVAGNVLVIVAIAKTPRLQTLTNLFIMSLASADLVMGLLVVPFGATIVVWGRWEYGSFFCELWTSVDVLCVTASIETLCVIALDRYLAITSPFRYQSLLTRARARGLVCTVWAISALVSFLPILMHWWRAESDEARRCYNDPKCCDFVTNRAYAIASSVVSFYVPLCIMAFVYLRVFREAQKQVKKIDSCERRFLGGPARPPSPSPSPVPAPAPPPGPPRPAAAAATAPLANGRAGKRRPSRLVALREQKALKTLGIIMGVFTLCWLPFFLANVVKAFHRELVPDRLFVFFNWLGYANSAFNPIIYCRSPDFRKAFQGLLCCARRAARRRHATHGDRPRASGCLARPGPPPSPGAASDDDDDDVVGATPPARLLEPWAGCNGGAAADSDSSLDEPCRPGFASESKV

`O=C(CCCCCNC(=O)COc1ccc(/C=C/c2ccc3n2[B-](F)(F)[N+]2=C(c4cccs4)C=CC2=C3)cc1)NCCNCC(O)COc1cccc2ccccc12` (racemic) was tested, and the pKd [1] was 8.59, the pKd [2] was 7.03 and the pKd [3] was 8.56. For the same molecule, the pKd [4] was 6.45, the pKd [5] was 7.20 and the pKd [6] was 7.05. It also gave a pKd [7] of 7.12.
For `O=C(CCCCCNC(=O)COc1ccc(/C=C/c2ccc3n2[B-](F)(F)[N+]2=C(c4cccs4)C=CC2=C3)cc1)NCCOCCOCCNCC(O)COc1cccc2[nH]ccc12` (racemic), the pKd [1] was 8.14, the Activity [8] was 53.2% and the pKd [2] was 6.42. The pKd [3] was 7.96, the pKd [4] was > 6.00 and the pKd [5] was 6.54. It also gave a pKd [6] of 7.01 and a pKd [7] of 7.42.
`C=CCc1ccccc1OCC(O)CNCCNC(=O)CCCCCNC(=O)COc1ccc(/C=C/c2ccc3n2[B-](F)(F)[N+]2=C(c4cccs4)C=CC2=C3)cc1` (racemic) gave a pKd [1] of 8.80, an Activity [8] of 60.6% and a pKd [2] of 7.33. It also gave a pKd [3] of 8.63, a pKd [4] of 6.92 and a pKd [5] of 7.63. The pKd [6] was 7.26 and the pKd [7] was 7.36.
With `O=C(CCCCCNC(=O)COc1ccc(/C=C/c2ccc3n2[B-](F)(F)[N+]2=C(c4cccs4)C=CC2=C3)cc1)NCCNCC(O)COc1cccc2[nH]ccc12` (racemic) the pKd [1] was 7.52, the Activity [8] was 49.4% and the pKd [2] was 6.48. The pKd [3] was 7.33, the pKd [4] was > 6.00 and the pKd [5] was 6.75. For the same molecule, the pKd [6] was 6.06 and the pKd [7] was 6.52.
In the case of `C=CCc1ccccc1OCC(O)CNC(C)C` (stereo not drawn), the Activity [8] was 62.4%.
`O=C(CCCCCNC(=O)COc1ccc(/C=C/c2ccc3n2[B-](F)(F)[N+]2=C(c4cccs4)C=CC2=C3)cc1)NCCCCNCC(O)COc1cccc2ccccc12` (racemic) was tested, and the pKd [1] was 9.13, the pKd [2] was 6.98 and the pKd [3] was 8.87. For the same molecule, the pKd [4] was 6.62, the pKd [5] was 7.10 and the pKd [6] was 7.25. It also gave a pKd [7] of 7.51.
Work on `C=CCc1ccccc1OC[C@@H](O)CNCCOCCOCCNC(=O)CCCCCNC(=O)COc1ccc(/C=C/c2ccc3n2[B-](F)(F)[N+]2=C(c4cccs4)C=CC2=C3)cc1` yielded a pKd [1] of 9.37, an Activity [8] of 63.5% and a pKd [2] of 7.00. The pKd [3] was 9.03, the pKd [4] was 7.38 and the pKd [5] was 7.21. It also gave a pKd [6] of 7.65 and a pKd [7] of 8.12.
In the case of `CC(C)NCC(O)COc1cccc2[nH]ccc12` (stereo not drawn), the Activity [8] was 85.2%.
`O=C(CCCCCNC(=O)COc1ccc(/C=C/c2ccc3n2[B-](F)(F)[N+]2=C(c4cccs4)C=CC2=C3)cc1)NCCCCNC[C@H](O)COc1cccc2ccccc12` was tested, and the pKd [1] was 9.56, the pKd [2] was 6.91 and the pKd [3] was 9.14. For the same molecule, the pKd [4] was 6.74, the pKd [5] was 6.82 and the pKd [6] was 7.48. It also gave a pKd [7] of 7.87.
With `O=C(CCCCCNC(=O)COc1ccc(/C=C/c2ccc3n2[B-](F)(F)[N+]2=C(c4cccs4)C=CC2=C3)cc1)NCCOCCOCCNC[C@H](O)COc1cccc2ccccc12` the pKd [1] was 9.53, the Activity [9] was “inactive” and the Activity [10] was “inactive”. For the same molecule, the pKd [2] was 7.09, the pKd [3] was 9.21 and the Activity [11] was “inactive”. The pKd [4] was 7.17, the pKd [5] was 6.97 and the pKd [6] was 7.76. For the same molecule, the pKd [7] was 8.46.
For `O=C(CCCCCNC(=O)COc1ccc(/C=C/c2ccc3n2[B-](F)(F)[N+]2=C(c4cccs4)C=CC2=C3)cc1)NCCNC[C@H](O)COc1cccc2ccccc12`, the pKd [1] was 9.37, the pKd [2] was 7.35 and the pKd [3] was 8.86. It also gave a pKd [4] of 7.04, a pKd [5] of 7.58 and a pKd [6] of 7.44. It also gave a pKd [7] of 8.08.
Molecule `O=C(CCCCCNC(=O)COc1ccc(/C=C/c2ccc3n2[B-](F)(F)[N+]2=C(c4cccs4)C=CC2=C3)cc1)NCCCCCCCCNCC(O)COc1cccc2ccccc12` (racemic) has a pKd [1] of 8.60, a pKd [2] of 7.11 and a pKd [3] of 8.24. The pKd [4] was > 6.00, the pKd [5] was 6.94 and the pKd [7] was 6.66.
Work on `C=CCc1ccccc1OCC(O)CNCCOCCOCCNC(=O)CCCCCNC(=O)COc1ccc(/C=C/c2ccc3n2[B-](F)(F)[N+]2=C(c4cccs4)C=CC2=C3)cc1` (racemic) yielded a pKd [1] of 9.21, an Activity [8] of 49.6% and a pKd [2] of 7.09. The pKd [3] was 8.91, the pKd [4] was 7.11 and the pKd [5] was 7.24. For the same molecule, the pKd [6] was 7.50 and the pKd [7] was 7.76.
`O=C(CCCCCNC(=O)COc1ccc(/C=C/c2ccc3n2[B-](F)(F)[N+]2=C(c4cccs4)C=CC2=C3)cc1)NCCCCCCCCNC[C@H](O)COc1cccc2ccccc12` gave a pKd [1] of 8.76, a pKd [2] of 7.17 and a pKd [3] of 8.15. For the same molecule, the pKd [4] was 6.10, the pKd [5] was 6.85 and the pKd [6] was 6.73. For the same molecule, the pKd [7] was 7.28.
Work on `C=CCc1ccccc1OC[C@@H](O)CNCCNC(=O)CCCCCNC(=O)COc1ccc(/C=C/c2ccc3n2[B-](F)(F)[N+]2=C(c4cccs4)C=CC2=C3)cc1` yielded a pKd [1] of 8.74, an Activity [8] of 56.6% and a pKd [2] of 7.16. For the same molecule, the pKd [3] was 8.54, the pKd [4] was 7.13 and the pKd [5] was 7.38. For the same molecule, the pKd [6] was 7.04 and the pKd [7] was 7.33.
With `O=C(CCCCCNC(=O)COc1ccc(/C=C/c2ccc3n2[B-](F)(F)[N+]2=C(c4cccs4)C=CC2=C3)cc1)NCCOCCOCCNCC(O)COc1cccc2ccccc12` (racemic) the pKd [1] was 9.36, the pKd [2] was 6.53 and the pKd [3] was 8.48. For the same molecule, the pKd [4] was 6.95, the pKd [5] was 7.24 and the pKd [6] was 7.14. It also gave a pKd [7] of 7.38.
